Test results: ChEMBL document CHEMBL3600298, “Antiproliferative and apoptosis-inducing activities of novel naphthalimide-cyclam conjugates through dual topoisomerase (topo) I/II inhibition” (Bioorg Med Chem, 2015)
pIC50: −log10 of the molar value. Calls of active or inactive are those of the source. The calls are words filed in the database; no cut-off is given here.

Assays:
[1] = system: A549; test: Cytotoxicity against human A549 cells incubated for 24 hrs by sulforhodamine B assay; assay type: functional, cell-based; details: A549, 24 h
[2] = system: HeLa; test: Cytotoxicity against human HeLa cells incubated for 24 hrs by sulforhodamine B assay; assay type: functional, cell-based
[3] = system: HCT-116; test: Cytotoxicity against human HCT116 cells incubated for 24 hrs by sulforhodamine B assay; assay type: functional, cell-based; details: HCT-116, 24 h
[4] = target: DNA topoisomerase 2-alpha (Homo sapiens) (UniProt P11388); test: Inhibition of human topoisomerase 2 assessed as reduction in ATP-dependent kDNA decatenation at 100 uM incubated for 30 mins by ethidium bromide staining based electrophoresis method
[5] = species: Bos taurus; test: Inhibition of calf thymus topoisomerase 1 assessed as reduction in relaxation of supercoiled pBR322 DNA at 100 uM incubated for 30 mins by ethidium bromide staining based electrophoresis method
Procedure, shortened: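 Calf thymus topo I (0.1 unit) incubated with 0.5 μg supercoiled pBR322 DNA and compound for 30 min at 37 °C in topo I buffer with 0.01% BSA, 20 μL total. Reaction stopped with SDS/loading dye. Samples run on 0.8% agarose in TAE, 35 min at 120 V, then stained with ethidium bromide and imaged under UV.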

[6] = system: HeLa; test: Induction of apoptosis in human HeLa cells assessed as early apoptotic cells level at 10 uM incubated for 24 hrs by annexin V-FITC and propidium iodide staining based flow cytometry (reference value: 0.72%); assay type: functional
Procedure, shortened: (§1)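 HeLa cells seeded at 1 × 10^6 per well and exposed to compound at 10 μM for 24 h. Cells then treated with cold PBS and resuspended in binding buffer. Annexin V-FITC added, followed by 15 min at 4 °C in the dark. Apoptotic cells quantified by annexin V/PI double staining.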

[7] = system: HeLa; test: Induction of apoptosis in human HeLa cells assessed as late apoptotic cells level at 10 uM incubated for 24 hrs by annexin V-FITC and propidium iodide staining based flow cytometry (reference value: 1.81%); assay type: functional; procedure, shortened: as §1
[8] = system: HeLa; test: Induction of apoptosis in human HeLa cells at 10 uM incubated for 24 hrs by annexin V-FITC and propidium iodide staining based flow cytometry; assay type: functional; procedure, shortened: as §1
[9] = species: Bos taurus; test: Inhibition of calf thymus topoisomerase 1 assessed as reduction in relaxation of supercoiled pBR322 DNA at 200 uM incubated for 30 mins by ethidium bromide staining based electrophoresis method
Procedure, shortened: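 Calf thymus topo I, 0.1 units, with 0.5 µg supercoiled pBR322 DNA and compound in topo I buffer with 0.01% BSA, 20 µL total. Incubated 30 min at 37 °C. Reaction stopped with 10% SDS plus loading dye. Run on 0.8% agarose gel in TAE, 35 min at 120 V. Gel stained with ethidium bromide and imaged under UV.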

[10] = system: Calf thymus DNA; test: Binding affinity to calf thymus DNA assessed as induction of conformational changes at 20 uM by CD spectroscopy; assay type: nucleic-acid assay; details: Bos taurus
Procedure, shortened: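 ct-DNA in 20 mM Tris–HCl pH 7.4, concentration set from molar absorption coefficient 6600 M−1 cm−1, A260/A280 above 1.8; 100 μM DNA with 20 μM compound for 2 h at 25 °C; CD spectra recorded 200–400 nm in 1 cm quartz cell.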

Chain of DNA topoisomerase 2-alpha (Homo sapiens) (P11388 whole entry): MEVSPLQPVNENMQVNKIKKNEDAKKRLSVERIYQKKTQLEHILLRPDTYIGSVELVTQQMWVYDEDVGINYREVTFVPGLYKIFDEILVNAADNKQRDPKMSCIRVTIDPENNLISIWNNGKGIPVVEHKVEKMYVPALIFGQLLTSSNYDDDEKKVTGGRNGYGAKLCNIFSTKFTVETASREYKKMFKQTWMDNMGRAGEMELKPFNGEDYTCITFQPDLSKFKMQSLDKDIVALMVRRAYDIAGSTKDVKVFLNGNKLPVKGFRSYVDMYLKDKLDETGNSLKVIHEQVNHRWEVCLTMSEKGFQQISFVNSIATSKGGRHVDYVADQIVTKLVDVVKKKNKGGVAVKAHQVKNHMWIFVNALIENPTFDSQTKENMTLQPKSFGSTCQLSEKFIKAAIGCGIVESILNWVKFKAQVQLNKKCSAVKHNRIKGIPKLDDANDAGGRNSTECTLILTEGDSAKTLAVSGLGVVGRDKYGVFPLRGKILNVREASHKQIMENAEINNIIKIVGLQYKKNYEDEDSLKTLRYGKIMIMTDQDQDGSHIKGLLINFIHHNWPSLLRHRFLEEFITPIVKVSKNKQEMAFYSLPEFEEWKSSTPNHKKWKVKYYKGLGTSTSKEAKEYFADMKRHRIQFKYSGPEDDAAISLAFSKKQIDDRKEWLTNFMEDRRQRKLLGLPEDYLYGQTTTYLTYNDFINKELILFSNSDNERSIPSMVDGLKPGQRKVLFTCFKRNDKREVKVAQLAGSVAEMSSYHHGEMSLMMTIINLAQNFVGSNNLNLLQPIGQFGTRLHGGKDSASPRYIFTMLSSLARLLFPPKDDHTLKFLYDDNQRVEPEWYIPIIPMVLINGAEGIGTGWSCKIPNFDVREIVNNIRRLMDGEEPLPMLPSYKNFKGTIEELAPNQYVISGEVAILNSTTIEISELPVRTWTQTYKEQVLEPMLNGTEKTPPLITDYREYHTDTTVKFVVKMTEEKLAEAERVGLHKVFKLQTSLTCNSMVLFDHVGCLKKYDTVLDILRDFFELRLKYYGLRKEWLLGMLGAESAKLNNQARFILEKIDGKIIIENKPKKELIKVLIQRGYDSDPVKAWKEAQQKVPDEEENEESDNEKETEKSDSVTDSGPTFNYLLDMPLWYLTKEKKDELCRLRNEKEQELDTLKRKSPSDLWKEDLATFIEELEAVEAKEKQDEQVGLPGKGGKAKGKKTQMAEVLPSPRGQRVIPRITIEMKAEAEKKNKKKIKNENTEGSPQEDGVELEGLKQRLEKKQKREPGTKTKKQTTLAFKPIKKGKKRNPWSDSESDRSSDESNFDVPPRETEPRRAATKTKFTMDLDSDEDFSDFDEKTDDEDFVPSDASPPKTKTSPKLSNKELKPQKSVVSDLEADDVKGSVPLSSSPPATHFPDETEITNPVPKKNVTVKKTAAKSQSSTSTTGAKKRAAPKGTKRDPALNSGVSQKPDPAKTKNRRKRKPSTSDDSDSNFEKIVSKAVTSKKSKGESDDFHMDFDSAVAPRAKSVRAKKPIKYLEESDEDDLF

SMILES	pIC50 [1]	pIC50 [2]	pIC50 [3]	inhibition [4]	inhibition [5]	Activity [6] [%]	Activity [7] [%]	Activity [8] [%]	inhibition [9]	Activity [10]
CNc1ccc2c3c(cccc13)C(=O)N(CCCN1CCCNCCNCCCNCC1)C2=O	< 4.30	< 4.30	< 4.30	–	–	–	–	–	–	–
COc1cccc2c1C(=O)c1c(O)c3c(c(O)c1C2=O)C[C@@](O)(C(=O)CO)C[C@@H]3O[C@H]1C[C@H](N)[C@H](O)[C@H](C)O1	–	–	–	Active	–	–	–	–	–	–
CCCCCCCCCCCCN1C(=O)c2cccc3c(NCCN4CCCNCCNCCCNCC4)ccc(c23)C1=O	4.73	4.93	4.74	Active	Active	86.4	13.54	>90	–	–
CN1C(=O)c2cccc3c(NCCN4CCCNCCNCCCNCC4)ccc(c23)C1=O	4.46	4.86	4.47	–	–	–	–	–	–	–
CC[C@@]1(O)C(=O)OCc2c1cc1n(c2=O)Cc2cc3ccccc3nc2-1	–	–	–	–	–	–	–	–	Active	–
CN(C)CCN1C(=O)c2cccc3cc(N)cc(c23)C1=O [AMONAFIDE]	–	5.02	–	Active	Active	–	–	–	–	–
CCCCNc1ccc2c3c(cccc13)C(=O)N(CCCN1CCCNCCNCCCNCC1)C2=O	< 4.30	< 4.30	< 4.30	–	–	–	–	–	–	–
CCCCN1C(=O)c2cccc3c(NCCN4CCCNCCNCCCNCC4)ccc(c23)C1=O	4.41	4.72	4.53	–	–	–	–	–	–	–
C1CNCCNCCCNCCNC1	< 4.30	< 4.30	< 4.30	–	–	–	–	–	–	–
CCCCCCCCN1C(=O)c2cccc3c(NCCN4CCCNCCNCCCNCC4)ccc(c23)C1=O	4.80	4.99	4.78	Active	Active	39.47	60.48	>90	–	–
CCCCCCCCCCCCNc1ccc2c3c(cccc13)C(=O)N(CCCN1CCCNCCNCCCNCC1)C2=O	4.80	5.03	4.89	Active	Active	59.52	32.47	>90	–	–
CCCCCCCCNc1ccc2c3c(cccc13)C(=O)N(CCCN1CCCNCCNCCCNCC1)C2=O	4.94	5.08	5.09	Active	Active	1.49	98.46	>90	–	Active
